We go through 16 compounds from ChEMBL document CHEMBL1128343, “Synthesis, properties, and pharmacokinetic studies of N2-phenylguanine derivatives as inhibitors of herpes simplex virus thymidine kinases” (J Med Chem, 1995).

Broadly, the IC50 is the concentration that gives 50% inhibition. The low end stands for higher potency, the high end for lower potency. As usually defined, the Vd is the apparent volume that relates the amount in the body to the concentration in plasma or blood. The term half-life denotes how long it takes for the measured level to halve.

The target in data set [1] is T1, Thymidine kinase (Human herpesvirus 2, UniProt Q6L709).
T1 sequence (Q6L709 whole entry): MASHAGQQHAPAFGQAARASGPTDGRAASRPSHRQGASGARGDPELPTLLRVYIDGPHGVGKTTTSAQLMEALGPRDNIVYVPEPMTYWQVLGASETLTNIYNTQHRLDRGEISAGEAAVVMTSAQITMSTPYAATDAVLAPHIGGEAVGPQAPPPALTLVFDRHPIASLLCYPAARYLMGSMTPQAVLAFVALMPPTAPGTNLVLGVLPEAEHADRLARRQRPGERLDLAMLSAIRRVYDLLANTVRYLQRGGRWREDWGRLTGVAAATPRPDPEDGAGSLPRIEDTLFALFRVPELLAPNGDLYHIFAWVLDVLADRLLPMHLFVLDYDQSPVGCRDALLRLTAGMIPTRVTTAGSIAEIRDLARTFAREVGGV
The data set can be described thus: Inhibition of HSV-2 thymidine kinase, 2 uM [3H]thymidine and ATP as phosphate donor. Further details: species or system Human alphaherpesvirus 2. The gist of the method:
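TK purified by affinity column from HSV2-infected HeLa cells. Activity measured by DE-81 filter binding as phosphorylation of limiting 2 µM [3H]TdR with ATP as phosphate donor. Inhibitors were diluted from DMSO stocks, with matching DMSO in controls.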

Data set [2] addresses T2, Thymidine kinase (Human alphaherpesvirus 1, UniProt Q9QNF7).
T2 sequence (Q9QNF7 whole entry): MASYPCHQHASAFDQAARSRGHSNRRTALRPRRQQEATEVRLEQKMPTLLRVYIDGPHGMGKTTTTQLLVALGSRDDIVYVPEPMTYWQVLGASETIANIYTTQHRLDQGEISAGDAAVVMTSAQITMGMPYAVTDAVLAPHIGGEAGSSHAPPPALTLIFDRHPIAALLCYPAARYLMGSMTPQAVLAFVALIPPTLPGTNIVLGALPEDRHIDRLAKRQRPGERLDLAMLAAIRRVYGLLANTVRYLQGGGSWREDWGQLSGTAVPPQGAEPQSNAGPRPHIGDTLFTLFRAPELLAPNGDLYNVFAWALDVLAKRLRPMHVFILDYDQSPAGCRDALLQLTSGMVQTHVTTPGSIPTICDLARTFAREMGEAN
Nature of the data set: Inhibition of HSV-1 thymidine kinase, 1 uM [3H]thymidine and ATP as phosphate donor.

Data set [3] concerns Mus musculus. Nature of the data set: Plasma concentration at time-0 was measured in mice at 100 mg/kg after intraperitoneal administration with saline(pH=11.4) as vehicle. Format: ADME, organism-based. Further details: dose 100 mg/kg, route intraperitoneal. The conditions noted are these: in vivo, ip, pH 11.4, 100 mg/kg, read-out: Co. The essentials:
(§1)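 Male CD-1 mice (~25 g) received 100 mg/kg ip as a solution in saline pH 11.4 or 90% DMSO. Plasma was collected at intervals after decapitation, diluted 10-fold and stored at −21 °C. Drug was measured by C8 reverse-phase HPLC with UV at 275 nm against spiked-plasma standards (0.11–56 µM). C0 and ke came from least-squares regression of the terminal log-linear phase; t1/2 = ln2/ke.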

Data set [4] relates to Mus musculus. Nature of the data set: Plasma concentration at time-0 was measured in mice at 40 mg/kg after intravenous administration with saline(pH=11.4) as vehicle. Format: ADME, organism-based. The arrangement: dose 40 mg/kg, route intravenous. The settings on record: in vivo, pH 11.4, 40 mg/kg, read-out: Co. The essentials: (§2)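 Male CD-1 mice (~25 g) received 40 mg/kg iv via the tail vein, dissolved at 10 mg/mL in saline pH 11.4 or 90% aqueous DMSO. Blood was taken at intervals after decapitation, and plasma was diluted 10-fold. Drug was quantified by C8 reverse-phase HPLC with UV at 275 nm. C0 and ke came from a log-linear fit of all points; t1/2 = ln2/ke and Vd = dose/C0.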

Data set [5] is described as follows: Volume of distribution in mice plasma was determined at 40 mg/kg after intravenous administration with saline(pH=11.4) as vehicle. In kind it is ADME, organism-based. Further details: dose 40 mg/kg, route intravenous. The conditions noted are these: mouse. The gist of the method:
as §2

Data set [6] is described as follows: Half life in mice plasma was determined at 40 mg/kg after intravenous administration with saline(pH=11.4) as vehicle. In kind it is ADME, organism-based. Further details: dose 40 mg/kg, route intravenous. The settings on record: mouse. The essentials: as §2
The nature of data set [7]: Half life in mice plasma was determined at 100 mg/kg after intraperitoneal administration with saline(pH=11.4) as vehicle. Format: ADME, organism-based. The arrangement: dose 100 mg/kg, route intraperitoneal. The conditions noted are these: mouse, ip. The gist of the method: as §1
The subject of data set [8] is Mus musculus. The data set can be described thus: Plasma concentration at time-0 was measured in mice at 40 mg/kg after intravenous administration with 90% DMSO as vehicle. Format: ADME, organism-based. Further details: dose 40 mg/kg, route intravenous. The conditions noted are these: in vivo, read-out: Co. The essentials: as §2
Data set [9] can be described thus: Volume of distribution in mice plasma was determined at 40 mg/kg after intravenous administration with 90% DMSO as vehicle. In kind it is ADME, organism-based. The arrangement: dose 40 mg/kg, route intravenous. The settings on record: mouse. The gist of the method:
as §2

A short description of data set [10]: Half life in mice plasma was determined at 40 mg/kg after intravenous administration with 90% DMSO as vehicle. Format: ADME, organism-based. The arrangement: dose 40 mg/kg, route intravenous. The conditions noted are these: mouse. The gist of the method: as §2
Data set [11] can be described thus: Half life in mice plasma was determined at 100 mg/kg after intraperitoneal administration with 90% DMSO as vehicle. The conditions noted are these: mouse, ip.
Data set [12] concerns Mus musculus. The data set can be described thus: Plasma concentration at time-0 was measured in mice at 100 mg/kg after intraperitoneal administration with 90% DMSO as vehicle. The settings on record: in vivo, ip, read-out: Co.
Data set [13] concerns Mus musculus. The data set can be described thus: Plasma concentration at time-0 was measured in mice at 100 mg/kg after intraperitoneal administration with 90% DMSO as vehicle. The settings on record: in vivo, ip, read-out: Co. The arrangement: dose 100 mg/kg, route intraperitoneal. Format: ADME, organism-based. The essentials:
as §1

Consider `O=c1[nH]c(Nc2cccc(CC(F)(F)F)c2)nc2nc[nH]c12`, for which the IC50 on Thymidine kinase [1] turned out to be 1000 nM; at Thymidine kinase [2], 450 nM.
For `O=c1[nH]c(Nc2cccc(C(F)F)c2)nc2nc[nH]c12`, in that order: 3900 nM and 2800 nM.
`C=CCn1cnc2c(=O)[nH]c(Nc3ccccc3)nc21` came in with an IC50 against Thymidine kinase [1] of 180 nM. In other words, the sub-micromolar range.
With `O=c1[nH]c(Nc2ccccc2)nc2c1ncn2CC(O)CSCCO` (stereo unspecified), the half-maximal inhibitory concentration (IC50) against Thymidine kinase [1] and against Thymidine kinase [2] was 1600 nM each time.
`O=C(O)Cn1cnc2c(=O)[nH]c(Nc3ccccc3)nc21`: the half-inhibitory concentration (IC50) is 9800 nM against Thymidine kinase [1] and 12400 nM on Thymidine kinase [2].
In the case of `O=c1[nH]c(Nc2cccc(OC(F)(F)F)c2)nc2nc[nH]c12`, the figures for the IC50 against Thymidine kinase [1] and against Thymidine kinase [2] were 6300 nM and 2300 nM, respectively.
Consider `O=c1[nH]c(Nc2cccc(C(Cl)C(F)(F)Cl)c2)nc2nc[nH]c12` (stereo unspecified), for which the IC50 on Thymidine kinase [1] turned out to be 470 nM; against Thymidine kinase [2] it was 650 nM.
In the case of `COCCn1cnc2c(=O)[nH]c(Nc3ccccc3)nc21`, the IC50 at Thymidine kinase [1] came to 2700 nM; at Thymidine kinase [2], 610 nM.
In the same order, the values of `O=c1[nH]c(Nc2cccc(C(Cl)=C(Cl)Cl)c2)nc2[nH]cnc12` are 70000 nM and 70000 nM.
As to `O=c1[nH]c(Nc2ccccc2)nc2c1ncn2CC(O)CO` (stereo unspecified), the IC50 against Thymidine kinase [1] came to 3500 nM; against Thymidine kinase [2], 1700 nM.
As to `O=C1N=C(Nc2cccc(C(F)(F)F)c2)N=C2C1N=CN2[C@H]1C[C@H](O)[C@@H](CO)O1` (stereo partly specified), the values for the concentration for half-maximal inhibition (IC50) at Thymidine kinase [1] and against Thymidine kinase [2] were 2000 nM and 4000 nM, respectively.
For `O=C1N=C(Nc2ccccc2)N=C2C1N=CN2[C@H]1C[C@H](O)[C@@H](CO)O1` (stereo partly specified), the concentration is 11.7 µM in the data set on Mus musculus [3] and 174 µM with Mus musculus [4]. In data set [5], the Vd came to 0.4 L/kg. The results for the half-life in data set [6] and in [7] were 7.5 min and 60 min, respectively.
Take `O=c1[nH]c(Nc2ccccc2)nc2c1ncn2CCO`: the values for the concentration in the data set on Mus musculus [8] and in the data set on Mus musculus [12] were 44.7 µM and 100 µM, respectively. This compound yielded a Vd in data set [9] of 3.3 L/kg. The results for the half-life in data set [10] and in [11] were 15 min and 21 min, respectively.
In the case of `O=c1[nH]c(Nc2cccc(C(F)(F)F)c2)nc2nc[nH]c12`, the concentration in the data set on Mus musculus [3] was 10.2 µM; with Mus musculus [4], 54.2 µM. Also, in [5], the Vd was 3 L/kg. The half-life in data set [6] is 25 min.
For the compound `O=c1[nH]c(Nc2ccccc2)nc2c1ncn2CCCCO`, the concentration amounted to 30.5 µM in the data set on Mus musculus [13] and 49.5 µM with Mus musculus [8]. The compound further displayed a Vd in [9] of 2.7 L/kg. In data set [10], this compound yielded a half-life of 14 min.
Regarding `OCCn1cnc2c(O)nc(Nc3cccc(C(F)(F)F)c3)nc21`, the IC50 turned out to be 20400 nM on Thymidine kinase [1] and 4700 nM against Thymidine kinase [2].
